Assay results as given in ChEMBL document CHEMBL3124843, “Synthesis, cytostatic, antimicrobial, and anti-HCV activity of 6-substituted 7-(het)aryl-7-deazapurine ribonucleosides” (J Med Chem, 2014).
Activity calls are given as the source filed them. The rule behind the calls is not given here.

Columns and labels:
[1] = tested on: Hepatitis C virus; experiment: Antiviral activity against Hepatitis C virus subtype 1b infected in human HuH7 cells; type: functional, organism-based, Hepacivirus hominis; settings: genotype 1b, Huh-7
[2] = tested on: Pichia kudriavzevii; experiment: Antifungal activity against Candida crusei after 48 hrs; type: functional, organism-based
[3] = tested on: BJ; experiment: Cytostatic activity against human BJ cells after 72 hrs by MTT assay; type: ADME, cell-based
In short: (§1)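 IC50 is the concentration that cuts cell growth by 50%, read by quantitative metabolic MTT staining after a 3-day treatment. The resistant sublines were made by raising the concentration of the cytotoxic drug step by step. CEM-DNR-bulk (daunorubicin-selected) stably overexpresses mrp-1. K562-TAX (paclitaxel-selected) expresses only mdr-1. HCT116p53−/− carries null p53 alleles. BJ and MRC-5 are nonmalignant fibroblasts.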

[4] = tested on: Pseudomonas aeruginosa; experiment: Antibacterial activity against multi-resistant Pseudomonas aeruginosa A/16575 after 24 hrs; type: functional, organism-based
[5] = Cytotoxicity against human HuH7 cells infected with Hepatitis C virus subtype 2a; type: cell-based, Huh-7
[6] = tested on: HL-60; experiment: Antiproliferative activity against human HL60 cells after 72 hrs by XTT assay; type: functional, cell-based; settings: HL-60, 72 h
In short: (§2)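 Antiproliferative test on HL-60 promyelocytic leukemia and HeLa S3 cervical carcinoma cells growing in liquid suspension.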

[7] = tested on: A549; experiment: Cytostatic activity against human A549 cells after 72 hrs by MTT assay; type: functional, cell-based; settings: A549, 72 h; in short: as §1
[8] = Cytotoxicity against human HuH7 cells infected with Hepatitis C virus subtype 1b; type: cell-based, Huh-7
[9] = tested on: Staphylococcus aureus; experiment: Antibacterial activity against Staphylococcus aureus CCM 3953 after 24 hrs; type: functional, organism-based
[10] = tested on: Pseudomonas aeruginosa; experiment: Antibacterial activity against Pseudomonas aeruginosa CCM 3955 after 24 hrs; type: functional, organism-based
[11] = tested on: Candida parapsilosis; experiment: Antifungal activity against Candida parapsilosis after 48 hrs; type: functional, organism-based
[12] = tested on: HCT-116; experiment: Cytostatic activity against p53-deficient human HCT116 cells after 72 hrs by MTT assay; type: functional, cell-based; settings: HCT-116, 72 h; in short: as §1
[13] = tested on: Enterococcus faecalis; experiment: Antibacterial activity against Enterococcus faecalis CCM 4224 after 24 hrs; type: functional, organism-based
[14] = tested on: Candida albicans; experiment: Antifungal activity against Candida albicans after 48 hrs; type: functional, organism-based
[15] = tested on: CCRF-CEM; experiment: Cytostatic activity against human CCRF-CEM cells after 72 hrs by MTT assay; type: functional, cell-based; in short: as §1
[16] = tested on: K562; experiment: Cytostatic activity against human K562 cells after 72 hrs by MTT assay; type: functional, cell-based; settings: K562, 72 h; in short: as §1
[17] = tested on: Escherichia coli; experiment: Antibacterial activity against multi-resistant Escherichia coli C/16702 after 24 hrs; type: functional, organism-based
[18] = tested on: HCT-116; experiment: Cytostatic activity against human HCT116 cells after 72 hrs by MTT assay; type: functional, cell-based; settings: HCT-116, 72 h; in short: as §1
[19] = tested on: HepG2; experiment: Antiproliferative activity against human HepG2 cells after 72 hrs by XTT assay; type: functional, cell-based; settings: HepG2, 72 h
[20] = tested on: Staphylococcus aureus; experiment: Antibacterial activity against methicillin-resistant Staphylococcus aureus MRSA 4591 after 24 hrs; type: functional, organism-based
[21] = tested on: Staphylococcus haemolyticus; experiment: Antibacterial activity against methicillin-resistant Staphylococcus haemolyticus A/16568 after 24 hrs; type: functional, organism-based
[22] = tested on: K562; experiment: Cytostatic activity against paclitaxel-resistant human K562 cells after 72 hrs by MTT assay; type: functional, cell-based; settings: K562, 72 h; in short: as §1
[23] = tested on: Candida tropicalis; experiment: Antifungal activity against Candida tropicalis after 48 hrs; type: functional, organism-based
[24] = tested on: Hepatitis C virus; experiment: Antiviral activity against Hepatitis C virus subtype 2a infected in human HuH7 cells; type: functional, organism-based, Hepacivirus hominis; settings: genotype 2a, Huh-7
[25] = tested on: Escherichia coli; experiment: Antibacterial activity against Escherichia coli CCM 3954 after 24 hrs; type: functional, organism-based
[26] = Antiproliferative activity against human HeLaS3 cells after 72 hrs by XTT assay; type: functional, cell-based; settings: HeLa S3, 72 h; in short: as §2
[27] = Cytostatic activity against human CEM-DNR-bulk cells after 72 hrs by MTT assay; type: functional, cell-based; in short: as §1
[28] = tested on: MRC5; experiment: Cytostatic activity against human MRC5 cells after 72 hrs by MTT assay; type: ADME, cell-based; settings: MRC5, 72 h; in short: as §1

Structure (SMILES) | EC50 [1] | Activity [2] | IC50 [3] | Activity [4] | CC50 [5] | IC50 [6] | IC50 [7] | CC50 [8] | Activity [9] | Activity [10] | Activity [11] | IC50 [12] | Activity [13] | Activity [14] | IC50 [15] | IC50 [16] | Activity [17] | IC50 [18] | IC50 [19] | Activity [20] | further results
O=c1[nH]cnc2c1c(-c1cccs1)cn2[C@@H]1O[C@H](CO)[C@@H](O)[C@H]1O | > 44 µM | inactive | > 100 µM | inactive | > 44 µM | > 20 µM | > 20 µM | > 44 µM | inactive | inactive | inactive | > 20 µM | inactive | inactive | > 20 µM | > 20 µM | inactive | > 20 µM | > 20 µM | inactive | Activity [21]: inactive; IC50 [22]: > 20 µM; Activity [23]: inactive; EC50 [24]: > 44 µM; Activity [25]: inactive; IC50 [26]: > 20 µM; IC50 [27]: > 20 µM; IC50 [28]: > 100 µM
O=c1[nH]cnc2c1c(-c1ccccc1)cn2[C@@H]1O[C@H](CO)[C@@H](O)[C@H]1O | > 44 µM | inactive | > 100 µM | inactive | > 44 µM | > 20 µM | > 100 µM | > 44 µM | inactive | inactive | inactive | > 20 µM | inactive | inactive | > 100 µM | > 20 µM | inactive | > 100 µM | > 20 µM | inactive | Activity [21]: inactive; IC50 [22]: > 20 µM; Activity [23]: inactive; EC50 [24]: > 44 µM; Activity [25]: inactive; IC50 [26]: > 20 µM; IC50 [27]: > 20 µM; IC50 [28]: > 100 µM
Cc1ncnc2c1c(-c1cccs1)cn2[C@@H]1O[C@H](CO)[C@@H](O)[C@H]1O | 6.67 µM | inactive | > 100 µM | inactive | > 44 µM | 5.73 µM | > 20 µM | > 44 µM | inactive | inactive | inactive | > 20 µM | inactive | inactive | > 20 µM | > 20 µM | inactive | > 20 µM | > 15 µM | inactive | Activity [21]: inactive; IC50 [22]: > 20 µM; Activity [23]: inactive; EC50 [24]: > 44 µM; Activity [25]: inactive; IC50 [26]: > 15 µM; IC50 [27]: > 20 µM; IC50 [28]: > 100 µM
Cc1nc(N)c2c(-c3cccs3)cn([C@@H]3O[C@H](CO)[C@@H](O)[C@H]3O)c2n1 | > 44 µM | inactive | > 100 µM | inactive | > 44 µM | > 20 µM | > 20 µM | > 44 µM | inactive | inactive | inactive | > 20 µM | inactive | inactive | > 20 µM | > 20 µM | inactive | > 20 µM | > 20 µM | inactive | Activity [21]: inactive; IC50 [22]: > 20 µM; Activity [23]: inactive; EC50 [24]: > 44 µM; Activity [25]: inactive; IC50 [26]: > 20 µM; IC50 [27]: > 20 µM; IC50 [28]: > 100 µM
CSc1ncnc2c1ccn2[C@@H]1O[C@H](CO)[C@@H](O)[C@H]1O | 29.9 µM | inactive | > 100 µM | inactive | > 44 µM | 7.19 µM | > 20 µM | > 44 µM | inactive | inactive | inactive | > 20 µM | inactive | inactive | > 20 µM | > 20 µM | inactive | > 20 µM | > 20 µM | inactive | Activity [21]: inactive; IC50 [22]: 0.1 µM; Activity [23]: inactive; EC50 [24]: > 44 µM; Activity [25]: inactive; IC50 [26]: 11.9 µM; IC50 [27]: 3.61 µM; IC50 [28]: > 100 µM
Cc1ncnc2c1c(-c1ccco1)cn2[C@@H]1O[C@H](CO)[C@@H](O)[C@H]1O | 0.07 µM | inactive | 0.07 µM | inactive | 43.6 µM | 0.21 µM | 0.11 µM | 6.62 µM | inactive | inactive | inactive | 0.04 µM | inactive | inactive | 0.04 µM | 0.04 µM | inactive | 0.04 µM | 0.3 µM | inactive | Activity [21]: inactive; IC50 [22]: 0.11 µM; Activity [23]: inactive; EC50 [24]: 0.15 µM; Activity [25]: inactive; IC50 [26]: 1.33 µM; IC50 [27]: 0.07 µM; IC50 [28]: 0.61 µM
